Our source for the MIC values is ChEMBL document CHEMBL1152472, “AdeIJK, a resistance-nodulation-cell division pump effluxing multiple antibiotics in Acinetobacter baumannii” (2008).

≈ marks a conversion by molar mass, not a printed value.

Experiment [1] has as its system Acinetobacter baumannii. Description: Antimicrobial activity against Acinetobacter baumannii BM4651 expressing deltaadeABC genes isolated from patient with urinary tract infection by E test. The note with it: BM4651, Urine.
For experiment [2], the system named is Acinetobacter baumannii. Put plainly: Antimicrobial activity against Acinetobacter baumannii BM4579 expressing adeIJK genes with pAT807 isolated from patient with urinary tract infection by E test. As to conditions: BM4579, Urine.
Experiment [3] has as its system Acinetobacter baumannii. Put plainly: Antimicrobial activity against Acinetobacter baumannii BM4652 expressing adeIJK genes with pAT807 isolated from patient with urinary tract infection by E test. Format: functional. As to conditions: BM4652, Urine. Summed up:
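E-test MIC on solid medium, with 0.005 mM IPTG added to induce adeIJK carried on plasmid pAT807 in the ΔadeIJK host. Growth was at 37°C.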

Experiment [4] relates to Acinetobacter baumannii. Put plainly: Antimicrobial activity against Acinetobacter baumannii BM4454 isolated from patient with urinary tract infection by E test. Format: functional. The note with it: BM4454, Urine. Put shortly:
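MIC read by E-test strip on solid medium against the multiresistant AdeABC-overexpressing urinary isolate. Strains were grown at 37°C in brain heart infusion or LB.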

For experiment [5], the system named is Acinetobacter baumannii. Description: Antimicrobial activity against Acinetobacter baumannii BM4652 expressing adeABC adeIJK double mutant isolated from patient with urinary tract infection by E test. Format: functional. As to conditions: BM4652, Urine. Put shortly:
(§1)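 MICs determined on solid medium (Mueller-Hinton agar) by E-test. The strains are deletion-insertion derivatives of multiresistant urinary isolate BM4454 that lack adeIJK, adeABC or both. Strains were grown at 37°C in brain heart infusion broth or agar or in LB.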

The test system of experiment [6] is Acinetobacter baumannii. Description: Antimicrobial activity against Acinetobacter baumannii BM4579 expressing deltaadeIJK genes isolated from patient with urinary tract infection by E test. Format: functional. The note with it: BM4579, Urine. Put shortly:
as §1

Experiment [7] concerns Acinetobacter baumannii. Put plainly: Antimicrobial activity against Acinetobacter baumannii BM4579 expressing deltaadeIJK genes isolated from patient with urinary tract infection by agar dilution method. The note with it: BM4579, Urine. Format: functional. Put shortly: (§2)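 MICs determined by agar dilution on Mueller-Hinton agar with 10^4 CFU/spot; this method was used for ticarcillin and SDS. The strains are ΔadeIJK or ΔadeABC ΔadeIJK deletion-insertion derivatives of urinary isolate BM4454, grown at 37°C in brain heart infusion or LB medium.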
For orientation: Agar dilution tests growth on a series of plates holding different concentrations.

The test system of experiment [8] is Acinetobacter baumannii. Put plainly: Antimicrobial activity against Acinetobacter baumannii BM4652 expressing adeIJK genes with pAT807 isolated from patient with urinary tract infection by agar dilution method. Format: functional. The note with it: BM4652, Urine. Summed up: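 Agar-dilution MIC (ticarcillin, SDS), with 0.005 mM IPTG added to induce plasmid pAT807-borne adeIJK in the ΔadeIJK background. Growth was at 37°C.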

For experiment [9], the system named is Acinetobacter baumannii. Description: Antimicrobial activity against Acinetobacter baumannii BM4579 expressing adeIJK genes with pAT807 isolated from patient with urinary tract infection by E test. Format: functional. The note with it: BM4579, Urine, in the assay text read “agar dilution method” for “E test”.
For experiment [10], the system named is Acinetobacter baumannii. Put plainly: Antimicrobial activity against Acinetobacter baumannii BM4652 expressing adeABC adeIJK double mutant isolated from patient with urinary tract infection by agar dilution method. Format: functional. The note with it: BM4652, Urine. Put shortly: as §2
For experiment [11], the system named is Acinetobacter baumannii. Description: Antimicrobial activity against Acinetobacter baumannii BM4651 expressing deltaadeIJK genes isolated from patient with urinary tract infection by agar dilution method. Format: functional. As to conditions: BM4651, Urine, in the assay text read “deltaadeABC” for “deltaadeIJK”. Summed up:
(§3)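 MIC by agar dilution, the method used for ticarcillin and SDS. Strains were grown at 37°C in brain heart infusion or LB.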

Experiment [12] deals with Acinetobacter baumannii. Description: Antimicrobial activity against Acinetobacter baumannii BM4454 isolated from patient with urinary tract infection by agar dilution method. Format: functional. The note with it: BM4454, Urine. Put shortly:
as §3

The term MIC denotes the least concentration at which growth counts as inhibited. High values mean weaker potency, low ones greater potency.

In the case of `CC[C@H]1OC(=O)[C@H](C)[C@@H](O[C@H]2C[C@@](C)(OC)[C@@H](O)[C@H](C)O2)[C@H](C)[C@@H](O[C@@H]2O[C@H](C)C[C@H](N(C)C)[C@H]2O)[C@](C)(O)C[C@@H](C)CN(C)[C@H](C)[C@@H](O)[C@]1(C)O` [AZITHROMYCIN], the minimal inhibitory concentration (MIC) with Acinetobacter baumannii [1] turned out to be 1.5 µg/mL (≈ 2 µM); against Acinetobacter baumannii [2] it was 96 µg/mL (≈ 128 µM); in the experiment on Acinetobacter baumannii [3] it was 24 µg/mL (≈ 32 µM); in the experiment with Acinetobacter baumannii [4] it was 96 µg/mL (≈ 128 µM); in the experiment on Acinetobacter baumannii [5] it was 1.5 µg/mL (≈ 2 µM); with Acinetobacter baumannii [6] it was 96 µg/mL (≈ 128 µM).

Consider `CO/N=C(\C(=O)N[C@@H]1C(=O)N2C(C(=O)O)=C(COC(C)=O)CS[C@H]12)c1csc(N)n1` [CEFOTAXIME], for which the MIC in the experiment on Acinetobacter baumannii [1] is 8 µg/mL (≈ 17.6 µM); against Acinetobacter baumannii [2], 3 µg/mL (≈ 6.59 µM); in the experiment on Acinetobacter baumannii [3], 0.25 µg/mL (≈ 0.549 µM); with Acinetobacter baumannii [4], 8 µg/mL (≈ 17.6 µM); against Acinetobacter baumannii [5] it was 1.5 µg/mL (≈ 3.29 µM); in the experiment with Acinetobacter baumannii [6], 1.5 µg/mL (≈ 3.29 µM).

Turning to `O=C(N[C@H](CO)[C@H](O)c1ccc([N+](=O)[O-])cc1)C(Cl)Cl` [CHLORAMPHENICOL], the MIC came out at 128 µg/mL (≈ 396 µM) with Acinetobacter baumannii [1]; 96 µg/mL (≈ 297 µM) with Acinetobacter baumannii [2]; 6 µg/mL (≈ 18.6 µM) against Acinetobacter baumannii [3]; 256 µg/mL (≈ 792 µM) with Acinetobacter baumannii [4]; 16 µg/mL (≈ 49.5 µM) against Acinetobacter baumannii [5]; 64 µg/mL (≈ 198 µM) in the experiment with Acinetobacter baumannii [6].

In the case of `CCC[C@@H]1C[C@@H](C(=O)N[C@@H]([C@H]2O[C@H](SC)[C@H](O)[C@@H](O)[C@H]2O)[C@H](C)Cl)N(C)C1` [CLINDAMYCIN], the MIC in the experiment on Acinetobacter baumannii [1] was over 256 µg/mL; in the experiment with Acinetobacter baumannii [2], 48 µg/mL (≈ 113 µM); in the experiment on Acinetobacter baumannii [3], 2 µg/mL (≈ 4.71 µM); against Acinetobacter baumannii [4], over 256 µg/mL; against Acinetobacter baumannii [5] it was 2 µg/mL (≈ 4.71 µM); against Acinetobacter baumannii [6] it was 48 µg/mL (≈ 113 µM).

`CC[C@H]1OC(=O)[C@H](C)[C@@H](O[C@H]2C[C@@](C)(OC)[C@@H](O)[C@H](C)O2)[C@H](C)[C@@H](O[C@@H]2O[C@H](C)C[C@H](N(C)C)[C@H]2O)[C@](C)(O)C[C@@H](C)C(=O)[C@H](C)[C@@H](O)[C@]1(C)O` [ERYTHROMYCIN]: the MIC with Acinetobacter baumannii [1] amounted to 4 µg/mL (≈ 5.45 µM); against Acinetobacter baumannii [2] it was 12 µg/mL (≈ 16.4 µM); in the experiment with Acinetobacter baumannii [3], 3 µg/mL (≈ 4.09 µM); in the experiment with Acinetobacter baumannii [4], 12 µg/mL (≈ 16.4 µM); against Acinetobacter baumannii [5], 1.5 µg/mL (≈ 2.04 µM); in the experiment with Acinetobacter baumannii [6], 8 µg/mL (≈ 10.9 µM).

Take `C[C@@H](O)[C@H]1C(=O)N2C(C(=O)O)=C(SCCNC=N)C[C@H]12` [IMIPENEM ANHYDROUS]: the MIC amounted to 0.5 µg/mL (≈ 1.67 µM) with Acinetobacter baumannii [1]; 0.25 µg/mL (≈ 0.835 µM) against Acinetobacter baumannii [2]; 96 µg/mL (≈ 321 µM) with Acinetobacter baumannii [3]; 0.5 µg/mL (≈ 1.67 µM) with Acinetobacter baumannii [4]; 0.25 µg/mL (≈ 0.835 µM) with Acinetobacter baumannii [5]; 0.25 µg/mL (≈ 0.835 µM) in the experiment with Acinetobacter baumannii [6].

With `C[C@H]1COc2c(N3CCN(C)CC3)c(F)cc3c(=O)c(C(=O)O)cn1c23.C[C@H]1COc2c(N3CCN(C)CC3)c(F)cc3c(=O)c(C(=O)O)cn1c23.O` [LEVOFLOXACIN], the MIC with Acinetobacter baumannii [1] was 3 µg/mL; in the experiment on Acinetobacter baumannii [3] it was 2 µg/mL; against Acinetobacter baumannii [4] it was 12 µg/mL; against Acinetobacter baumannii [5], 0.38 µg/mL; with Acinetobacter baumannii [6], 6 µg/mL.

On to `CN(C)c1ccc(O)c2c1C[C@H]1C[C@H]3[C@H](N(C)C)C(O)=C(C(N)=O)C(=O)[C@@]3(O)C(O)=C1C2=O` [MINOCYCLINE], for which the MIC against Acinetobacter baumannii [1] worked out at 0.5 µg/mL (≈ 1.09 µM); in the experiment on Acinetobacter baumannii [2], 1 µg/mL (≈ 2.19 µM); with Acinetobacter baumannii [3] it was 0.75 µg/mL (≈ 1.64 µM); against Acinetobacter baumannii [4] it was 1.5 µg/mL (≈ 3.28 µM); in the experiment on Acinetobacter baumannii [5] it was 0.064 µg/mL (≈ 0.14 µM); in the experiment with Acinetobacter baumannii [6], 0.25 µg/mL (≈ 0.546 µM).

In the case of `COc1c(N2C[C@@H]3CCCN[C@@H]3C2)c(F)cc2c(=O)c(C(=O)O)cn(C3CC3)c12` [MOXIFLOXACIN], the MIC with Acinetobacter baumannii [1] worked out at 3 µg/mL (≈ 7.47 µM); in the experiment with Acinetobacter baumannii [2] it was 16 µg/mL (≈ 39.9 µM); in the experiment on Acinetobacter baumannii [4], 12 µg/mL (≈ 29.9 µM); with Acinetobacter baumannii [5], 0.5 µg/mL (≈ 1.25 µM); against Acinetobacter baumannii [6], 12 µg/mL (≈ 29.9 µM).

Turning to `CCn1cc(C(=O)O)c(=O)c2cc(F)c(N3CCN(C)CC3)cc21` [PEFLOXACIN], the MIC in the experiment with Acinetobacter baumannii [1] came out at 24 µg/mL (≈ 72 µM); against Acinetobacter baumannii [2], 48 µg/mL (≈ 144 µM); against Acinetobacter baumannii [3] it was 12 µg/mL (≈ 36 µM); in the experiment with Acinetobacter baumannii [4], 48 µg/mL (≈ 144 µM); in the experiment on Acinetobacter baumannii [5], 4 µg/mL (≈ 12 µM); against Acinetobacter baumannii [6], 24 µg/mL (≈ 72 µM).

As to `CO[C@H]1/C=C/O[C@@]2(C)Oc3c(C)c(O)c4c(O)c(c(/C=N/N5CCN(C)CC5)c(O)c4c3C2=O)NC(=O)/C(C)=C\C=C\[C@H](C)[C@H](O)[C@@H](C)[C@@H](O)[C@@H](C)[C@H](OC(C)=O)[C@@H]1C` [RIFAMPIN], the MIC in the experiment with Acinetobacter baumannii [1] was found to be 4 µg/mL (≈ 4.86 µM); against Acinetobacter baumannii [2], 2 µg/mL (≈ 2.43 µM); against Acinetobacter baumannii [3], 1.5 µg/mL (≈ 1.82 µM); with Acinetobacter baumannii [4], 4 µg/mL (≈ 4.86 µM); against Acinetobacter baumannii [5], 2 µg/mL (≈ 2.43 µM); against Acinetobacter baumannii [6], 2 µg/mL (≈ 2.43 µM).

For `CN(C)[C@@H]1C(O)=C(C(N)=O)C(=O)[C@@]2(O)C(O)=C3C(=O)c4c(O)cccc4[C@@](C)(O)[C@H]3C[C@@H]12` [TETRACYCLINE], the minimal inhibitory concentration (MIC) worked out at 8 µg/mL (≈ 18 µM) against Acinetobacter baumannii [1]; 6 µg/mL (≈ 13.5 µM) against Acinetobacter baumannii [2]; 0.75 µg/mL (≈ 1.69 µM) against Acinetobacter baumannii [3]; 48 µg/mL (≈ 108 µM) in the experiment with Acinetobacter baumannii [4]; 0.5 µg/mL (≈ 1.13 µM) with Acinetobacter baumannii [5]; 4 µg/mL (≈ 9 µM) in the experiment with Acinetobacter baumannii [6].

Turning to `CC1(C)S[C@@H]2[C@H](NC(=O)[C@H](C(=O)O)c3ccsc3)C(=O)N2[C@H]1C(=O)O` [TICARCILLIN], the MIC against Acinetobacter baumannii [7] was 1 µg/mL (≈ 2.6 µM); in the experiment with Acinetobacter baumannii [8], over 256 µg/mL; in the experiment on Acinetobacter baumannii [9] it was over 256 µg/mL; in the experiment with Acinetobacter baumannii [10], 1 µg/mL (≈ 2.6 µM); in the experiment on Acinetobacter baumannii [11] it was 8 µg/mL (≈ 20.8 µM); with Acinetobacter baumannii [12] it was 8 µg/mL (≈ 20.8 µM).

Consider `CN(C)c1cc(NC(=O)CNC(C)(C)C)c(O)c2c1C[C@H]1C[C@H]3[C@H](N(C)C)C(O)=C(C(N)=O)C(=O)[C@@]3(O)C(O)=C1C2=O` [TIGECYCLINE], for which the MIC in the experiment with Acinetobacter baumannii [1] came out at 0.5 µg/mL (≈ 0.854 µM); in the experiment on Acinetobacter baumannii [2] it was 2 µg/mL (≈ 3.41 µM); against Acinetobacter baumannii [3], 3 µg/mL (≈ 5.12 µM); with Acinetobacter baumannii [4], 4 µg/mL (≈ 6.83 µM); with Acinetobacter baumannii [5], 0.047 µg/mL (≈ 0.0803 µM); with Acinetobacter baumannii [6], 1.5 µg/mL (≈ 2.56 µM).
